# RGS4 inh: human RGS4 inhibition. P49798. HEK293 M3R/RGS4 inducible, Fluo-4 calcium flux; hits give high values; triggered by carbachol at its EC20. AID 463165. B-score at 10 µM. 310,000 tested, 0.45% active;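 active = B-score, a plate-corrected calcium signal, over three deviations above library mean, with baseline fluorescence within five deviations of library mean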;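 note: RGS4 expression induced by doxycycline in cells with stable M3 receptor; B-score is computed from the integrated fluorescence ratio over baseline after carbachol; higher B-score means a larger calcium signal and so more RGS4 inhibition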
# Target sequence (P49798 whole entry, looked up): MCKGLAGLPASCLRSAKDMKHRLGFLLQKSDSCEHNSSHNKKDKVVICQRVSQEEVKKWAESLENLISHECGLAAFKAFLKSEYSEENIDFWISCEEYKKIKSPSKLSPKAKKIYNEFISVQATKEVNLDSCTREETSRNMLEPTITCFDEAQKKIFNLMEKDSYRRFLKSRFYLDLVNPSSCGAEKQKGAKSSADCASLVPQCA
# MrgX1 antagonist: human MrgX1 receptor antagonism, primary screen; MRGX1-HEK293 calcium flux, Fluo-4, BAM8-22 antagonism; hits give low values; 310,000 tested, 1.3% active; B-score at 10 µM;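 active = calcium-response B-score plate-corrected more than 3 library SD below zero, starting fluorescence within 5 deviations, no agonist response on first addition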;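 note: peak minus trough fluorescence over baseline after final BAM8-22 challenge near maximal dose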
# Target sequence (Q96LB2 whole entry, looked up): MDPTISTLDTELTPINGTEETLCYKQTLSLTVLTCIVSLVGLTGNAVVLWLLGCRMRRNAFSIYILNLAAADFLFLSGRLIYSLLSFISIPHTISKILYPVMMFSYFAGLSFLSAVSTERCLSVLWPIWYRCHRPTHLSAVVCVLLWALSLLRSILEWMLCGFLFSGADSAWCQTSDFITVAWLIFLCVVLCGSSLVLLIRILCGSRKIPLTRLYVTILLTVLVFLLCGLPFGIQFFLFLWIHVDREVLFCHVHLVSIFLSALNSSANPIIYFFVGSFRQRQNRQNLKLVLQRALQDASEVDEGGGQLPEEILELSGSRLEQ
# RGS4 pot: RGS4 potentiation or activation. HEK293 M3R/inducible RGS4, carbachol calcium flux Fluo4; hits give low values. B-score at 10 µM. 310,000 tested, 0.92% active. AID 463111;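 active = B-score of the integrated calcium signal more than 4 SD below the library mean, with starting fluorescence not abnormally high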;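 note: negative B-score means reduced calcium response which marks RGS4 activation or potentiation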
#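 Material: Inducible-RGS4 HEK293 cells carrying M3 receptor; also added: carbachol at ECmax as muscarinic agonist stimulus; incubation: compound preincubation 20 min at room temperature before agonist; signal: Fluo4-AM (2 µM) calcium-flux fluorescence, kinetic read; measure: integrated calcium ratio converted to B score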
# MrgX1 PAM: human MrgX1 positive allosteric modulation, primary screen; MrgX1-HEK293, Fluo-4 calcium flux, FDSS; hits give high values; Q96LB2; AID 588675; 310,000 tested, 0.63% active; B-score at 10 µM;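 active = plate-corrected calcium response at least 3 library SD above typical, normal starting fluorescence, not activating the receptor alone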;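 note: compound read alongside a low EC10 to EC30 dose of BAM8-22 agonist; peak minus trough fluorescence over baseline measured at the second addition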
# MrgX1 ag: agonists of human MrgX1 receptor; MrgX1-HEK293 cells, Fluo-4 calcium fluorescence, agonist mode; hits give high values; B-score at 10 µM; 310,000 tested, 0.44% active; AID 588627;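 active = calcium response B-score plate-corrected fluorescence ratio at least 3 library SD, with starting fluorescence B-score inside 5 SD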
#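 times = overnight plating, then 30 min 37 °C plus 30 min room-temperature dye loading | assay system = stable human MrgX1 HEK293 cell line | input = fifteen thousand cells per well | signal = kinetic calcium dye fluorescence, Fluo-4 NW | dosing = compound delivered in addition one of three | read-out = B-scored fluorescence response ratio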
# MrgX1 antag conf: confirmation of human MrgX1 receptor antagonists; shares compounds with MrgX1 antagonist; MrgX1-HEK293, BAM8-22 calcium flux, Fluo-4; hits give low values; remaining BAM8-22 calcium response % of control (hits give low values), % at 10 µM; 2,300 tested, 19% active; AID 602420;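 active = remaining agonist calcium response no higher than 100% minus 3 SD of agonist-only control wells, with starting fluorescence near control levels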;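 note: agonist BAM8-22 given at a near maximal EC90 to ECmax level; peak minus minimum fluorescence divided by baseline after agonist addition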
# HEK293 Ca flux: counter-screen for MrgX1 antagonists: effect in parental HEK293 cells; shares compounds with MrgX1 antagonist; Fluo-4 calcium fluorescence, FDSS; fluorescence ratio F(max-min)/F0 at 10 µM; 4,000 tested, 2% active; AID 624111;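 active = duplicate-averaged calcium fluorescence ratio at least three times the standard deviation of buffer wells, a nonspecific response in parental cells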
# HEK293 Ca counter: activity in parental HEK293 cells without MrgX1; 4,000 tested, 0.4% active; shares compounds with MrgX1 antagonist; parental HEK293 calcium flux, Fluo-4 fluorescence ratio; hits give high values; fluorescence ratio F(max-min)/F0 at 10 µM;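 active = calcium fluorescence ratio, averaged over duplicates, at least 3 SD of the buffer-well ratio, meaning a nonspecific response in receptor-free cells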;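 note: untransfected parental HEK293 lacking MrgX1 used as counterscreen for MrgX1 allosteric activators; fluorescence change taken during the second addition on a kinetic imager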
# HEK293 Ca cntr2: counter-screen for MrgX1 activators: effect in parental HEK293 cells; 4,000 tested, 8.7% active; AID 624115; Fluo-4 calcium fluorescence (FDSS); hits give high values; shares compounds with MrgX1 antagonist; fluorescence ratio F(max-min)/F0 at 10 µM;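 active = calcium fluorescence ratio at least three times the spread of buffer wells, meaning a non-specific response in parental cells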
# Starred values were filed as active, the others as inactive; i = inactive; nt = no result shown. Sampled rows, rich in hits. Any-hit rate of the full collection: about 3.5%.
SMILES,RGS4 inh,MrgX1 antagonist,RGS4 pot,MrgX1 PAM,MrgX1 ag,MrgX1 antag conf,HEK293 Ca flux,HEK293 Ca counter,HEK293 Ca cntr2
N=c1c(S(=O)(=O)c2ccc(Br)cc2)cc2c(=O)n3ccccc3nc2n1Cc1ccco1,i,-4.6*,i,i,i,82%*,i,i,i
COc1cc(/C=N/NC(=O)C23CC4CC(CC(C4)C2)C3)cc(Br)c1O,i,i,i,i,i,nt,nt,nt,nt
CCn1c(CSc2nc(C)cs2)nc2cc(S(=O)(=O)N(C)C)ccc21,i,-4.6*,i,i,i,i,i,i,i
CN(/N=C/c1ccc2c(c1)OCO2)c1ccccc1,i,i,i,i,i,nt,nt,nt,nt
O=C(Nc1ccc(F)cc1F)c1cc(-c2ccco2)on1,i,i,i,i,i,nt,nt,nt,nt
CNC(=O)C1CC(=O)N(CCc2ccc(OC)cc2)C(=Nc2ccc(OC)cc2)S1 (centres undefined),i,i,i,i,i,nt,nt,nt,nt
Cc1cc(C(=O)Nc2ccccc2C(=O)N2CCCCC2)ccc1[N+](=O)[O-],i,i,i,i,i,nt,nt,nt,nt
CC[N+](C)(CC)CCOC(=O)C(O)(c1ccccc1)C1CCCCC1 (centres undefined),i,i,i,i,i,nt,nt,nt,nt
O=C(CCC1CCCN(C(=O)CCC(F)(F)F)C1)NCc1ccc(F)c(F)c1 (centres undefined),i,-4.8*,i,i,i,i,i,i,i
C/C(=N\Nc1ccc(F)cc1)c1ccncc1,i,i,i,i,i,nt,nt,nt,nt
CCNC(=O)CC1C(=O)N(c2ccc(OC)cc2)C(=O)N1Cc1ccc(OC)cc1 (centres undefined),i,i,i,i,i,nt,nt,nt,nt
C=CCN1C(=O)c2cccc3c(Br)ccc(c23)C1=O,i,-7.6*,i,i,i,i,i,i,i
COCCN(CCOC)S(=O)(=O)c1ccc(Cl)nc1,i,i,i,i,i,nt,nt,nt,nt
Cc1cc(Oc2ccccc2)nc(-c2ccccc2)n1,i,-4.5*,i,i,i,i,i,i,i
Cc1sc(NC(=O)c2ccc(F)cc2)c(CN2CCCCCC2)c1C,i,i,i,i,i,nt,nt,nt,nt
CCC(Sc1ncccc1C(=O)O)C(=O)N1CCOCC1 (centres undefined),i,-6.8*,i,i,i,80%*,i,i,i
O=C(O)CNC(=O)C(CS)Cc1ccccc1 (centres undefined),nt,-8.6*,nt,i,i,i,i,i,i
CCOC(=O)c1sc(=NC(=O)CCS(=O)(=O)c2ccccc2)n(C)c1C,i,-5.7*,i,i,i,i,i,i,i
COC(=O)c1cccc(NC(=O)CSc2nc3cccnc3n2C)c1,nt,-4.8*,nt,i,i,74%*,i,i,i
CCOC(=O)/C(C#N)=C/c1c[nH]c2ccccc12,i,i,i,i,i,nt,nt,nt,nt
Nc1ncnc2c1ncn2CCN1CCCCC1,i,-5.7*,i,i,i,i,i,i,i
CCOC(=O)C1CCCN(c2c(Nc3ccc(OCC)cc3)c(=O)c2=O)C1 (centres undefined),i,i,i,i,i,nt,nt,nt,nt
O=C(CSc1nnc(CNC(=O)c2ccc(F)cc2)o1)Nc1ccc2c(c1)OCCO2,i,i,i,i,i,nt,nt,nt,nt
C=CCN1C(=O)S/C(=C/c2ccsc2)C1=O,i,i,i,i,i,nt,nt,nt,nt
O=C(CSc1nnc(NC(=O)c2cc(Br)ccc2Cl)s1)NCC1CCCO1 (centres undefined),i,-13*,i,i,i,i,i,i,i
SMILES,RGS4 inh,MrgX1 antagonist,RGS4 pot,MrgX1 PAM,MrgX1 ag,MrgX1 antag conf,HEK293 Ca flux,HEK293 Ca counter,HEK293 Ca cntr2
Nc1c(S(=O)(=O)c2cccs2)c2nc3ccccc3nc2n1CC1CCCO1 (centres undefined),nt,-7*,nt,i,i,i,i,i,i
CCN(CC)S(=O)(=O)c1ccc(C(=O)Nc2cc3oc4ccccc4c3cc2OC)cc1,i,-6.8*,i,i,i,i,i,i,i
Cc1ccc(C(=O)NC2CCCN(c3ccc(C(F)(F)F)cn3)C2)cn1 (centres undefined),i,i,i,i,i,nt,nt,nt,nt
O=C(CCc1nnc(Cc2cccc(C(F)(F)F)c2)o1)NCCc1ccccc1F,i,i,i,i,i,nt,nt,nt,nt
COC(=O)CCc1c(C)c(C(=O)c2ccc(F)cc2)c2ccccn12,i,-5.7*,i,i,i,i,i,i,i
Cc1ccc(S(=O)(=O)Nc2cccc(-c3ccc4nncn4n3)c2)cc1,i,i,i,i,i,nt,nt,nt,nt
CCOC(=O)C(=O)NNc1ccc(Cl)cc1,i,i,i,i,i,nt,nt,nt,nt
CCOC(=O)CN1C(=O)C(C)(C)Oc2ccc(C(=O)NC(C)(C)CC)cc21,i,-5.3*,i,i,i,i,i,i,i
COc1ccc(-c2csc(NC(=O)c3ccccc3NS(=O)(=O)c3ccc(C)cc3)n2)cc1,i,-9*,i,i,i,61%*,i,i,i
COc1ccccc1Nc1nc(N)nc(CSc2nccc(C)n2)n1,i,i,i,i,i,nt,nt,nt,nt
COc1ccc(OC)c2sc(NC(=O)CCSc3ccccc3)nc12,i,-8.8*,i,i,i,i,i,i,i
CCn1c(SCC(=O)Nc2cc(C)on2)nc2c1c(=O)n(C)c(=O)n2C,i,-7*,i,i,i,i,i,i,i
Cc1c(C(=O)N2CCN(c3ncccn3)CC2)sc2nc3n(c(=O)c12)CCCC3,i,-7.4*,i,i,i,i,i,i,i
CCOC(=O)c1ccc(NC(=S)NCCc2ccccc2)cc1,i,i,i,i,i,nt,nt,nt,nt

# Screening results as filed in PubChem.
